Test results reported in ChEMBL document CHEMBL1137569, “Pharmacomodulations around the 4-oxo-1,4-dihydroquinoline-3-carboxamides, a class of potent CB2-selective cannabinoid receptor ligands: consequences in receptor affinity and functionality” (J Med Chem, 2007).

Experiments:
Cannabinoid receptor 2 [1] = molecular target: T1, Cannabinoid receptor 2 (Homo sapiens, UniProt P34972); assay: Activity at human CB2 receptor expressed in CHO cells assessed as stimulated [35S]GTP-gamma-S binding relative to control; format: functional, cell-based; set-up: concentration or dose not given beside the values
T1 sequence (P34972 whole entry): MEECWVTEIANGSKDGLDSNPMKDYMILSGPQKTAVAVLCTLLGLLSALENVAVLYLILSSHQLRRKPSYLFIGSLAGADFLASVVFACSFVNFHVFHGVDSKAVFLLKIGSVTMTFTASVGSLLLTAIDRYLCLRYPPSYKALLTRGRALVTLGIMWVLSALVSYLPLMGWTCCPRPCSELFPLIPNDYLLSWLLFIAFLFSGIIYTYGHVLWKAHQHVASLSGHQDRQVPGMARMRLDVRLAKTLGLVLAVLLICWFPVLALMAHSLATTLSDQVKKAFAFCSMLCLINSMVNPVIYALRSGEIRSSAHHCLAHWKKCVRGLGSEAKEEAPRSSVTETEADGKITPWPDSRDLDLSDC

Cannabinoid receptor 2 [2] = molecular target: T1, Cannabinoid receptor 2; assay: Displacement of [3H]CP-55940 from human CB2 receptor expressed in CHO cells; format: cell-based; set-up: concentration or dose not given beside the values
Outline: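 Competitive radioligand binding on membranes from CHO cells expressing hCB2, with [3H]-CP-55,940 as tracer. Compounds were first screened at 10 µM. Ki at CB2 was then determined for those displacing more than 60% of specific binding.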

Cannabinoid receptor 2 [3] = molecular target: T1, Cannabinoid receptor 2; assay: Inhibition of human CB2 receptor expressed in CHO cells; format: cell-based

SMILES	Activity (Cannabinoid receptor 2 [1]) [%]	Activity (Cannabinoid receptor 2 [2]) [%]	Ki (Cannabinoid receptor 2 [3]) [nM]
CCCCCn1cc(C(=O)NC(C)C23CC4CC(CC(C4)C2)C3)c(=O)c2ccc(Cl)cc21 (single isomer, unassigned; (-)) [listing 1 of 2 here]	53.5	102	–
CC12CC3CC(C)(C1)CC(NC(=O)c1cn(CCN4CCOCC4)c4ccccc4c1=O)(C3)C2	141	95.6	221
CCCCCn1cc(C(=O)NC(C)C23CC4CC(CC(C4)C2)C3)c(=O)c2cc(Cl)ccc21 (single isomer, unassigned; (-)) [listing 1 of 2 here]	–	–	235
CCCCCn1cc(C(=O)c2ccc3c(c2)COC3)c(=O)c2ccccc21	–	70.2	> 2000
CCCCCn1cc(CNCC2CCCc3ccccc32)c(=O)c2ccccc21 (racemic)	–	63.9	> 4000
CCCCCn1cc(C(=O)NC(C)C23CC4CC(CC(C4)C2)C3)c(=O)c2ccccc21 (stereo in doubt; 24) [listing 1 of 2 here]	–	–	14
CCCCCn1cc(CNC23CC4CC(CC(C4)C2)C3)c(=O)c2ccccc21	–	81.3	1670
CCCCCn1cc(C(=O)NC2CCCc3ccccc32)c(=O)c2cc(Cl)ccc21 (single isomer, unassigned; (+)) [listing 1 of 2 here]	–	–	121
CCCCCn1cc(C(=O)c2ccc3cc(OC)ccc3c2)c(=O)c2ccccc21	–	44.1	–
CCCCCn1cc(C(=O)NC2CCCc3ccccc32)c(=O)c2cc(Cl)ccc21 (racemic) [listing 1 of 2 here]	98.5	98.2	–
CC(NC(=O)c1cn(CCN2CCOCC2)c2ccccc2c1=O)c1ccccc1 (single isomer, unassigned; (-))	–	66.5	< 2000
CCCCCn1cc(C(=O)NC2CCCc3ccccc32)c(=O)c2cc(Cl)ccc21 (racemic) [listing 2 of 2 here]	–	–	506
CCCCCn1cc(C(=O)NC(C)C23CC4CC(CC(C4)C2)C3)c(=O)c2cc(Cl)ccc21 (racemic) [listing 1 of 2 here]	–	–	222
CC12CC3CC(C)(C1)CC(NC(=O)c1cn(Cc4ccc(Br)cc4)c4ccccc4c1=O)(C3)C2	–	30.5	–
CCCCCn1cc(C(=O)NC(C)C23CC4CC(CC(C4)C2)C3)c(=O)c2ccc(Cl)cc21 (single isomer, unassigned; (-)) [listing 2 of 2 here]	–	–	26.1
O=C(c1cn(CCC2CCCCC2)c2ccccc2c1=O)c1cccc2ccccc12	–	78.5	1670
CCCCCn1cc(C(=O)NC(C)C23CC4CC(CC(C4)C2)C3)c(=O)c2cc(Cl)ccc21 (single isomer, unassigned; (+)) [listing 1 of 2 here]	76.7	97.2	–
CCCCCn1cc(NC(=O)C23CC4CC(CC(C4)C2)C3)c(=O)c2ccccc21	120	99.9	25.5
O=C(c1cn(CCN2CCOCC2)c2ccccc2c1=O)c1cccc2ccccc12	–	46.1	–
CCCCCn1cc(C(=O)NC23CC4CC(C)(CC(C)(C4)C2)C3)c(=O)c2cnccc21	136	95	30.9
CCCCCn1cc(NC(=O)CCc2ccccc2)c(=O)c2ccccc21	183	83.4	1130
CCCCCn1cc(C(=O)NC(C)C23CC4CC(CC(C4)C2)C3)c(=O)c2ccccc21 (stereo in doubt; 24) [listing 2 of 2 here]	175	101	–
CCCCCn1cc(C(=O)NC(C)C23CC4CC(CC(C4)C2)C3)c(=O)c2ccccc21 (single isomer, unassigned; (+)) [listing 1 of 2 here]	172	64.3	–
CCCCCn1c(C)c(C(=O)NCCc2ccccc2)c(=O)c2ccccc21	–	57.3	–

SMILES	Activity (Cannabinoid receptor 2 [1]) [%]	Activity (Cannabinoid receptor 2 [2]) [%]	Ki (Cannabinoid receptor 2 [3]) [nM]
CCCCCn1cc(C(=O)c2ccccc2)c(=O)c2ccccc21	–	94.5	446
CCCCCn1cc(C(=O)NC2CCCc3ccccc32)c(=O)c2ccccc21 (single isomer, unassigned; (-)) [listing 1 of 2 here]	–	90.9	–
CCCCCCn1cc(C(=O)c2ccc(OC)cc2)c(=O)c2ccccc21	–	68.8	> 2000
CCCCn1cc(C(=O)c2ccc(OC)cc2)c(=O)c2ccccc21	–	< 10	–
CC12CC3CC(C)(C1)CC(NC(=O)c1cn(Cc4ccc(Cl)cc4)c4ccccc4c1=O)(C3)C2	–	48.1	–
CCCCCn1cc(C(=O)NC2CCCc3ccccc32)c(=O)c2ccccc21 (single isomer, unassigned; (-)) [listing 2 of 2 here]	–	–	1010
O=C(c1c[nH]c2ccccc2c1=O)c1cccc2ccccc12	–	31	–
CCCCCn1c(C)c(C(=O)NC(C)c2ccccc2)c(=O)c2ccccc21 (single isomer, unassigned; (-))	186	91.7	663
CCCCCn1cc(C(=O)NC2CCCc3ccccc32)c(=O)c2ccccc21 (single isomer, unassigned; (+)) [listing 1 of 2 here]	–	–	41.7
CCCCCn1cc(C(=O)NC(C)C23CC4CC(CC(C4)C2)C3)c(=O)c2ccc(Cl)cc21 (single isomer, unassigned; (+)) [listing 1 of 2 here]	42.7	92.9	–
O=C(c1cn(CCCc2ccccc2)c2ccccc2c1=O)c1cccc2ccccc12	–	80.4	> 2000
CCCCCn1cc(C(=O)NC2CCCc3ccccc32)c(=O)c2ccccc21 (single isomer, unassigned; (+)) [listing 2 of 2 here]	183	–	–
CCCC(C)(C)c1ccc2c(c1)OC(C)(C)[C@@H]1CC=C(C)C[C@@H]21	201	–	–
CCCCn1cc(C(=O)c2cccc3ccccc23)c(=O)c2ccccc21	–	77.7	1550
CCCCCn1c(C)c(C(=O)NC(C)c2cccc3ccccc23)c(=O)c2ccccc21 (single isomer, unassigned; (-))	–	70.4	> 3000
O=C(c1cn(Cc2ccc(Cl)cc2)c2ccccc2c1=O)c1cccc2ccccc12	–	96.5	1120
CCCCCn1cc(C(=O)NC(C)C23CC4CC(CC(C4)C2)C3)c(=O)c2ccc(Cl)cc21 (single isomer, unassigned; (+)) [listing 2 of 2 here]	–	–	265
CCCCCn1cc(CNCCc2ccccc2)c(=O)c2ccccc21	–	25.9	> 4000
CC12CC3CC(C)(C1)CC(NC(=O)c1cn(CCC4CCCCC4)c4ccccc4c1=O)(C3)C2	157	38.8	–
CCCCCn1cc(C(=O)NC(C)C23CC4CC(CC(C4)C2)C3)c(=O)c2cc(Cl)ccc21 (racemic) [listing 2 of 2 here]	97.3	81.8	–
CCCCCn1cc(C(=O)NC(C)C23CC4CC(CC(C4)C2)C3)c(=O)c2cc(Cl)ccc21 (single isomer, unassigned; (-)) [listing 2 of 2 here]	86.1	87.7	–
CCCCCn1cc(C(=O)NC23CC4CC(C)(CC(C)(C4)C2)C3)c(=O)c2ncccc21	170	93.4	259
CCCCCn1cc(C(=O)NC(C)C23CC4CC(CC(C4)C2)C3)c(=O)c2ccccc21 (racemic) [listing 1 of 2 here]	156	99.1	–
CCCCCCC(C)(C)c1ccc(C2CC(O)CC[C@H]2CCCO)c(O)c1 (single isomer, unassigned)	230	–	–

SMILES	Activity (Cannabinoid receptor 2 [1]) [%]	Activity (Cannabinoid receptor 2 [2]) [%]	Ki (Cannabinoid receptor 2 [3]) [nM]
CCCCCn1cc(C(=O)NC23CC4CC(C)(CC(C)(C4)C2)C3)c(=S)c2ccccc21	65.6	95.7	18.2
O=C(NC12CC3CC(CC(C3)C1)C2)c1cn(CCN2CCOCC2)c2ccccc2c1=O	–	101	152
CCCCCn1cc(NC(=O)c2cccc3ccccc23)c(=O)c2ccccc21	139	97.4	265
CCCCCn1cc(C(=O)NC(C)C23CC4CC(CC(C4)C2)C3)c(=O)c2ccc(Cl)cc21 (racemic) [listing 1 of 2 here]	–	–	41.1
CCCCCn1c(-c2ccccc2)c(C(=O)NC23CC4CC(CC(C4)C2)C3)c(=O)c2ccccc21	26.5	94.9	338
CCCCCn1c(-c2ccccc2)c(C(=O)NC23CC4CC(C)(CC(C)(C4)C2)C3)c(=O)c2ccccc21	27.1	97.2	119
CCCCCn1cc(C(=O)c2ccc(OC)cc2)c(=O)c2ccccc21	–	46.9	–
O=C(NCCc1ccccc1)c1cn(CCN2CCOCC2)c2ccccc2c1=O	–	46.7	–
O=C(c1cn(Cc2ccccc2)c2ccccc2c1=O)c1cccc2ccccc12	–	100	656
CCCCCn1cc(C(=O)NC23CC4CC(C)(CC(C)(C4)C2)C3)c(=O)c2ccc(Cl)cc21	51.6	106	5.3
CCCCCn1cc(C(=O)NC(C)C23CC4CC(CC(C4)C2)C3)c(=O)c2cc(Cl)ccc21 (single isomer, unassigned; (+)) [listing 2 of 2 here]	–	–	144
CCCCCn1cc(C(=O)NC(C)C23CC4CC(CC(C4)C2)C3)c(=O)c2ccc(Cl)cc21 (racemic) [listing 2 of 2 here]	56.3	102	–
CCCCCn1cc(C(=O)c2c3ccccc3cc3ccccc23)c(=O)c2ccccc21	–	76.5	1500
CCCCCn1cc(C(=O)NC23CC4CC(C)(CC(C)(C4)C2)C3)c(=O)c2cc(Cl)ccc21	49.6	86.7	54.6
CCCCCn1cc(C(=O)NC(C)C23CC4CC(CC(C4)C2)C3)c(=O)c2ccccc21 (single isomer, unassigned; (+)) [listing 2 of 2 here]	–	–	202
CC12CC3CC(C)(C1)CC(NC(=O)c1cn(Cc4ccc(F)cc4)c4ccccc4c1=O)(C3)C2	157	93.2	83.4
CCCCCn1cc(C(=O)NC2CCCc3ccccc32)c(=O)c2cc(Cl)ccc21 (single isomer, unassigned; (+)) [listing 2 of 2 here]	124	92.8	–
O=C(c1cn(Cc2ccc(Br)cc2)c2ccccc2c1=O)c1cccc2ccccc12	–	93.7	966
O=C(c1cn(CCc2ccccc2)c2ccccc2c1=O)c1cccc2ccccc12	–	56.8	–
CCCCCn1cc(C(=O)NC(C)C23CC4CC(CC(C4)C2)C3)c(=O)c2ccccc21 (racemic) [listing 2 of 2 here]	–	–	28.5
CCCCCCn1cc(C(=O)c2cccc3ccccc23)c(=O)c2ccccc21	–	89.5	582
CCCCCn1cc(C(=O)c2ccc3ccccc3c2)c(=O)c2ccccc21	–	74.3	1290
CCCCCn1c(C)c(C(=O)NC(C)c2ccc3ccccc3c2)c(=O)c2ccccc21 (single isomer, unassigned; (-))	–	62.6	> 2000
